From PubChem
MEKK2mut PB1 HTS: signal of MEK5 binding to mutant human MEKK2 PB1 domain. bead flow cytometry, Alexa488-MEK5 binding to MEKK2 mutant. 0.35% of 290,000 active. percent response, % at 10 µM; in the data active = percent response above about 24%, passing the limit was not always enough
MEKK3 PB1 HTS: raises or lowers MEK5 binding to the human MEKK3 PB1 domain; bead-based flow cytometry, Alexa488-MEK5 binding to MEKK3; actives lie on both sides; 0 = blocked by unlabeled MEK5, 100 = vehicle; 1.4% of 290,000 active; binding response (% of control), % at 10 µM;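 active = binding response more than 3 SD above or below the average of its plate-row segment, actives on both sides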;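 note: Alexa488 bead fluorescence after subtracting the streptavidin-only scavenger bead signal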
Target sequence (Q99759 whole entry, looked up, the tested form may be a part): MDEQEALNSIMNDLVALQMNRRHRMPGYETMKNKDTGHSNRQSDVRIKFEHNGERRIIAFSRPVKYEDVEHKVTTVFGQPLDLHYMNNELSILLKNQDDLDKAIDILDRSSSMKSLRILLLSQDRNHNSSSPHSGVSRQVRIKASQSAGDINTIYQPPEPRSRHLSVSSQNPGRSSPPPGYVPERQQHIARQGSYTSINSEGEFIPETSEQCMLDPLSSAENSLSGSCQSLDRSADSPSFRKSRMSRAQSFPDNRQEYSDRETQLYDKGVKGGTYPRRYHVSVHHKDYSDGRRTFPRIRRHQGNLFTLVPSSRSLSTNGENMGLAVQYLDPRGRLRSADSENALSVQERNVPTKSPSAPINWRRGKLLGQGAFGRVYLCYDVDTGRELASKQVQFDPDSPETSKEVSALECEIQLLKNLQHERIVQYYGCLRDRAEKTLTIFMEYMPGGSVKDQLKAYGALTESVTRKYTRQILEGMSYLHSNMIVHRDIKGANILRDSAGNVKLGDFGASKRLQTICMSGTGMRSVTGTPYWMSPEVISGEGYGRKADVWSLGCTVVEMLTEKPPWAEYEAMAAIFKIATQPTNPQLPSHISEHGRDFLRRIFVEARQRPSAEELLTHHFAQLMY
Lipid droplet: hepatic lipid droplet formation modulation; AML12 mouse hepatocytes, oleate lipid droplets, BODIPY imaging; inhibition, % at 6.5 µM; 0.4% of 240,000 active; AID 1656;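 active = lipid droplet intensity inhibited by at least 50%, with more than 500 cells counted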
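Assay system: AML12 mouse liver cells | Compound: 6.5 µM single-point dosing | Schedule: Overnight exposure | Technique: Fluorescence imaging, 20x objective, two fields per well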
MEKK2 WT-MEK5: raises or lowers MEK5 binding to wildtype human MEKK2 PB1 domain; Q9Y2U5; bead flow cytometry, Alexa488-MEK5 binding to MEKK2 WT; actives lie on both sides; binding response (% of control), % at 10 µM; 1.1% of 290,000 active; in the data active = binding response below about 67% or above about 130%
MEKK2wt confirm: raises or lowers MEK5 binding to wildtype human MEKK2, retest. bead flow cytometry, Alexa488-MEK5 binding to MEKK2 WT; actives lie on both sides. binding response (% of control), % at 10 µM. AID 1892. 2.4% of 5,900 active. shares compounds with MEKK3 PB1 HTS; in the data active = binding response below about 16% or above about 210%; inactive = in between
MEKK2mut confirm: signal of MEK5 binding to mutant human MEKK2, retest; shares compounds with MEKK3 PB1 HTS; bead flow cytometry, Alexa488-MEK5 binding to MEKK2 mutant; percent response, % at 10 µM; 2% of 5,900 active; AID 1893; in the data active = percent response mostly above about 71%, no sharp cut-off; inactive = mostly below about 38%;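 note: higher means compound restores mutant binding toward wildtype level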
MEKK3-MEK5 inh: confirmation of inhibitors of MEK5 binding to human MEKK3 | shares compounds with MEKK3 PB1 HTS | bead flow cytometry, Alexa488-MEK5 binding to MEKK3; active compounds read low | binding response (% of control), % at 10 µM | 1.8% of 5,900 active | AID 1894;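 active = binding response below 72% of control, or above a set upper limit, though filed actives all read lower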;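 note: lower values mean stronger disruption of MEK5 binding to MEKK3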
Large screens that a line does not name were inactive (follow-up assays come after a bar, where shown); [ ] = another dose, or the depositor's remark. An excerpt weighted towards active compounds, which were near 2.6% of everything screened.

COc1ccc(C)cc1NC(=O)COC(=O)c1ccc([N+](=O)[O-])o1	none
COc1ccc(-c2ccc(SCC(=O)N3c4ccccc4CC3C)nn2)cc1OC (stereo not drawn)	MEKK3 PB1 HTS 122 | MEKK2wt confirm inactive | MEKK2mut confirm inactive | MEKK3-MEK5 inh inactive
O=C1S/C(=C/c2ccccc2)C(=O)N1CC(O)Cn1c2ccccc2c2ccccc21 (stereo not drawn)	MEKK3 PB1 HTS 75[inhibitor] | MEKK2wt confirm inactive | MEKK2mut confirm inactive | MEKK3-MEK5 inh inactive
C=CCNC(=O)COC(=O)c1c2c(nc3ccccc13)CCC2	none
COC(=O)CCC(=O)OC1(C)C(=O)C2=CN(c3ccccc3)C(c3ccc(OC)cc3)=CC2=C(Br)C1=O (stereo not drawn)	MEKK3 PB1 HTS 75.0[inhibitor], MEKK2 WT-MEK5 -5.0 (no result: Lipid droplet) | MEKK2wt confirm inactive | MEKK2mut confirm inactive | MEKK3-MEK5 inh inactive
COc1ccc(NS(=O)(=O)c2cc3c4c(c2)C(C)C(=O)N4CCC3)cc1 (stereo not drawn)	none
COc1ccc2c(CC(=O)Nc3cccc(S(=O)(=O)N4CCOCC4)c3)coc2c1	none
Cc1ccc(CNC(=O)CN2C(C)CCCC2C)cc1 (stereo not drawn)	MEKK3 PB1 HTS 56[inhibitor], MEKK2 WT-MEK5 62[inhibitor] | MEKK2wt confirm inactive | MEKK2mut confirm inactive | MEKK3-MEK5 inh inactive
COc1cc([N+](=O)[O-])cc2cc(C(=O)NC(C)(C)C)c(=O)oc12	none
CCOC(=O)CCC(NC(=O)CCCC(=O)NC(CCC(=O)OCC)C(=O)OCC)C(=O)OCC (stereo not drawn)	MEKK3 PB1 HTS 129 | MEKK2wt confirm inactive | MEKK2mut confirm inactive | MEKK3-MEK5 inh inactive
CN(C)c1ccc(/C=C2/C=C(c3ccc4c(c3)CCCC4)OC2=O)cc1	MEKK3 PB1 HTS 73[inhibitor] | MEKK2wt confirm inactive | MEKK2mut confirm inactive | MEKK3-MEK5 inh inactive
COC(=O)c1c(C)oc(C)c1S(=O)(=O)N(Cc1ccccc1)C(C)C	MEKK3 PB1 HTS 129.0 | MEKK2wt confirm -2.0[inhibitor] | MEKK2mut confirm inactive | MEKK3-MEK5 inh inactive
O=S1(=O)CC(O)C(NCc2cccnc2)C1 (stereo not drawn)	MEKK3 PB1 HTS 82.0[inhibitor] | MEKK2wt confirm inactive | MEKK2mut confirm inactive | MEKK3-MEK5 inh inactive
Cc1ccc(C(=O)Nc2ccc(Cl)cn2)cc1	none (no result: Lipid droplet)
CC1CCC(NC(=O)c2ccc(/C=C3\Oc4ccccc4N(C)C3=O)cc2)CC1 (stereo not drawn)	MEKK3 PB1 HTS 139 | MEKK2wt confirm inactive | MEKK2mut confirm inactive | MEKK3-MEK5 inh inactive
CCN(CC)c1ccc(C=Nc2ccc(C)cc2)c(O)c1	MEKK2 WT-MEK5 69[inhibitor] | MEKK2wt confirm inactive | MEKK2mut confirm inactive | MEKK3-MEK5 inh inactive
COc1ccc(-n2c(-c3ccc(Cl)cc3)c[n+]3c2CCc2ccccc2-3)cc1	none
O=c1nc(-c2ccccc2)cc(C(F)(F)F)[nH]1	none (no result: Lipid droplet)
CCCn1c(N)c(N(CCOC)C(=O)/C=C/c2cccc(Cl)c2)c(=O)[nH]c1=O	none
CCOC(=O)c1cc(C)n(CCc2ccccc2)c1C	none
CCOC(=O)c1cc(C)n(-c2c(C)n(C)n(-c3ccccc3)c2=O)c1C	none
O=C(Nc1ccccc1)N(C1=NCCCCS1)c1cccc2ccccc12	MEKK3 PB1 HTS 127.0 (no result: Lipid droplet) | MEKK2wt confirm inactive | MEKK2mut confirm inactive | MEKK3-MEK5 inh inactive
Cc1cc(C)c2sc(N(CCCN(C)C)C(=O)COc3ccc(Cl)cc3)nc2c1	MEKK2mut PB1 HTS 55, MEKK2 WT-MEK5 246 | MEKK2wt confirm inactive | MEKK2mut confirm inactive | MEKK3-MEK5 inh inactive
Cc1cc(=O)[nH]c(-c2ccc(C(F)(F)F)cc2)n1	none
O=C(C[n+]1ccccc1)Nc1c(Cl)cc(Cl)cc1Cl	none
Cc1ccccc1Nc1cc(C)c2c(O)cccc2n1	MEKK3 PB1 HTS 57[inhibitor] (no result: Lipid droplet) | MEKK2wt confirm inactive | MEKK2mut confirm inactive | MEKK3-MEK5 inh inactive
COc1ccc(CCN2C(=O)C(Oc3ccccc3)C2c2ccc3c(c2)OCO3)cc1 (stereo not drawn)	MEKK3 PB1 HTS 150.0 | MEKK2wt confirm inactive | MEKK2mut confirm inactive | MEKK3-MEK5 inh inactive
COc1ccc(C2=C/C(=C\c3ccc(OC(C)=O)cc3)C(=O)O2)cc1	none
CCOC(=O)Cc1cnc(NC(=O)CSc2nc(C)c(CC)c(=O)[nH]2)s1	none
COCCn1c(COc2cccc(OC)c2)nnc1SCC(=O)N1CCOCC1	none (no result: Lipid droplet)
CC(=O)N1N=C(c2ccccc2)CC1c1cn(C)c2ccccc12 (stereo not drawn)	MEKK3 PB1 HTS 157 | MEKK2wt confirm inactive | MEKK2mut confirm inactive | MEKK3-MEK5 inh inactive
COc1ccc(C(C(=O)NC(C)(C)C)N(C(=O)CCC(=O)Nc2cc(C)on2)c2cccc(C)c2C)cc1 (stereo not drawn)	none
CCOc1ccc(N(CC(=O)Nc2cccc(Cl)c2)S(=O)(=O)c2c(C)noc2C)cc1	MEKK2 WT-MEK5 155 (no result: Lipid droplet) | MEKK2wt confirm inactive | MEKK2mut confirm inactive | MEKK3-MEK5 inh inactive
CCOC(=O)c1sc(SC)c2c1CCC/C2=N/OC	MEKK3 PB1 HTS 131 | MEKK2wt confirm inactive | MEKK2mut confirm inactive | MEKK3-MEK5 inh inactive
CCOc1ccc(NC(=O)CC2C(=O)N(CC)C(=S)N2CCN2CCOCC2)cc1 (stereo not drawn)	none
CCCCCc1cc(=O)oc2c(C(CCN3CCCCC3)c3ccc4c(c3)OCO4)c(OC)cc(OC)c12 (stereo not drawn)	MEKK2mut PB1 HTS 50.0, MEKK2 WT-MEK5 203.0 | MEKK2wt confirm 226.0 | MEKK2mut confirm 73.0 | MEKK3-MEK5 inh inactive
CCCS(=O)(=O)N1CCN(CC2CC3C=CC2C3)CC1 (stereo not drawn)	MEKK2mut PB1 HTS 24.0 (no result: Lipid droplet) | MEKK2wt confirm inactive | MEKK2mut confirm inactive | MEKK3-MEK5 inh inactive
CN(C)S(=O)(=O)c1ccc(C(=O)NCc2ccc3[nH]c4c(c3c2)CCCC4)cc1	none
CN(C)CCNC(=O)COc1cccc(Cl)c1	none (no result: Lipid droplet)
O=C(Nn1c(O)c(C=C2N=c3ccccc3=N2)sc1=S)c1ccccc1Cl	MEKK2 WT-MEK5 58.0[inhibitor] | MEKK2wt confirm inactive | MEKK2mut confirm inactive | MEKK3-MEK5 inh inactive
O=C1CCC(C(=O)O)N1 (stereo not drawn)	none
Cc1ccccc1C(=O)N(Cc1nc2ccccc2c(=O)[nH]1)C1CCCC1	MEKK3 PB1 HTS 128 | MEKK2wt confirm inactive | MEKK2mut confirm inactive | MEKK3-MEK5 inh inactive
CC1CCCC(C)N1CCCNC(=O)Cn1c(=O)c2cccn2c2cccnc21 (stereo not drawn)	none
Cn1nc(-c2ccc(Cl)cc2)c2cc(C(=O)NCCCN3CCCC3)sc21	MEKK2 WT-MEK5 201.0 (no result: Lipid droplet) | MEKK2wt confirm inactive | MEKK2mut confirm inactive | MEKK3-MEK5 inh inactive
C=CCOC(=O)C1=C[C@@H](c2ccc(C(F)(F)F)cc2)C[C@@H](OCc2ccc(CO)cc2)O1	none (no result: Lipid droplet)
CCc1nn(CC(=O)NCCCN2CCN(CC)CC2)c(=O)c2cc3occc3n12	none
Clc1ccc(-c2csc3ncnc(N4CCc5ccccc5C4)c23)cc1	MEKK3 PB1 HTS 131.0 | MEKK2wt confirm inactive | MEKK2mut confirm inactive | MEKK3-MEK5 inh inactive
